Measurements: ChEMBL document CHEMBL1151929, “Synthesis and antiviral activity evaluation of acyclic 2'-azanucleosides bearing a phosphonomethoxy function in the side chain” (Bioorg Med Chem, 2009)
Active and inactive are the calls of the source.

Key:
Assay type in all cases: functional, organism-based
[1] = tested on: Human alphaherpesvirus 1; assay: Antiviral activity against HSV1 KOS infected in HEL cells assessed as reduction of virus-induced cytopathic effect at 10 to 100 ug/ml
[2] = tested on: Human alphaherpesvirus 2; assay: Antiviral activity against HSV2 G infected in HEL cells assessed as reduction of virus-induced cytopathic effect at 10 to 100 ug/ml; conditions: strain G
[3] = tested on: Human alphaherpesvirus 1; assay: Antiviral activity against acyclovir-resistant thymidine kinase-deficient HSV1 KOS infected in HEL cells assessed as reduction of virus-induced cytopathic effect at 10 to 100 ug/ml
[4] = tested on: Vaccinia virus; assay: Antiviral activity against Vaccinia virus Lederle infected in HEL cells assessed as reduction of virus-induced cytopathic effect at 10 to 100 ug/ml; conditions: Orthopoxvirus vaccinia
[5] = tested on: Vesicular stomatitis virus; assay: Antiviral activity against VSV infected in HEL cells assessed as reduction of virus-induced cytopathic effect at 10 to 100 ug/ml
[6] = tested on: Vesicular stomatitis virus; assay: Antiviral activity against VSV infected in human HeLa cells assessed as reduction of virus-induced cytopathic effect at 10 to 100 ug/ml
In short: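 Confluent HeLa cell cultures were inoculated with 100 CCID50 of VSV and allowed to adsorb for 1–2 h. Unbound virus was removed and cultures were incubated with varying compound concentrations. CPE was scored visually when complete in untreated infected controls. EC50 is the concentration reducing CPE by 50%.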

[7] = tested on: Coxsackievirus B4; assay: Antiviral activity against Coxsackievirus B4 infected in human HeLa cells assessed as reduction of virus-induced cytopathic effect at 10 to 100 ug/ml
In short: (§1)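 Confluent cell monolayers in 96-well plates inoculated with 100 CCID50 of virus; 1–2 h adsorption, residual virus removed, then incubated with varying compound concentrations. CPE scored visually once complete in untreated infected controls; EC50 = concentration reducing virus-induced cytopathicity by 50%. Highest subtoxic concentrations tested 10–100 μg/mL.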

[8] = tested on: Respiratory syncytial virus; assay: Antiviral activity against RSV Long infected in human HeLa cells assessed as reduction of virus-induced cytopathic effect at 10 to 100 ug/ml; in short: as §1
[9] = tested on: Human respirovirus 3; assay: Antiviral activity against Parainfluenza virus 3 infected in african green monkey Vero cells assessed as reduction of virus-induced cytopathic effect at 10 to 100 ug/ml; in short: as §1
[10] = tested on: Mammalian orthoreovirus 1; assay: Antiviral activity against Reovirus 1 infected in african green monkey Vero cells assessed as reduction of virus-induced cytopathic effect at 10 to 100 ug/ml; in short: as §1
[11] = tested on: Sindbis virus; assay: Antiviral activity against Sindbis virus infected in african green monkey Vero cells assessed as reduction of virus-induced cytopathic effect at 10 to 100 ug/ml; in short: as §1
[12] = tested on: Coxsackievirus B4; assay: Antiviral activity against Coxsackievirus B4 infected in african green monkey Vero cells assessed as reduction of virus-induced cytopathic effect at 10 to 100 ug/ml; in short: as §1
[13] = tested on: Punta Toro virus; assay: Antiviral activity against Punta Toro virus infected in african green monkey Vero cells assessed as reduction of virus-induced cytopathic effect at 10 to 100 ug/ml; in short: as §1
[14] = tested on: Human betaherpesvirus 5; assay: Antiviral activity against HCMV AD169 infected in HEL cells assessed as reduction of virus plaque formation at 10 to 100 ug/ml
In short: (§2)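 HEL fibroblasts in 96-well plates infected with 100 PFU HCMV; 1–2 h adsorption, residual virus removed, incubation with varying compound concentrations. EC50 taken as concentration reducing viral plaque formation by 50%. Highest subtoxic concentrations 10–100 μg/mL.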

[15] = tested on: Human betaherpesvirus 5; assay: Antiviral activity against HCMV Davis infected in HEL cells assessed as reduction of virus plaque formation at 10 to 100 ug/ml; in short: as §2
[16] = tested on: Human alphaherpesvirus 3; assay: Antiviral activity against Varicella Zoster virus Oka infected in HEL cells assessed as reduction in viral plaque formation at 10 to 100 ug/ml
[17] = tested on: Human alphaherpesvirus 3; assay: Antiviral activity against thymidine kinase-deficient Varicella Zoster virus 07/1 infected in HEL cells assessed as reduction in viral plaque formation at 10 to 100 ug/ml
[18] = tested on: Feline coronavirus; assay: Antiviral activity against Feline coronavirus infected in cat CRFK cells assessed as effect on cell viability at 10 to 100 ug/ml by MTS assay
In short: (§3)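 CRFK feline kidney cells, confluent in 96-well plates, infected with 100 CCID50; after 1–2 h adsorption, inoculum removed and cultures kept with varying compound concentrations until CPE complete in untreated virus controls. Cell viability read by colorimetric formazan-based MTS assay; EC50 = concentration reducing virus-induced cytopathicity by 50%. Top subtoxic concentrations 10–100 μg/mL.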

[19] = tested on: Felid alphaherpesvirus 1; assay: Antiviral activity against Feline herpesvirus infected in cat CRFK cells assessed as effect on cell viability at 10 to 100 ug/ml by MTS assay; in short: as §3

Measured: Activity

Cc1ccc(S(=O)(=O)N(CCOCP(=O)(O)O)Cn2cc(F)c(=O)[nH]c2=O)cc1
inactive: all assays above

Cc1ccc(S(=O)(=O)N(CCOCP(=O)(O)O)Cn2cc(C)c(=O)[nH]c2=O)cc1
inactive: all assays above

Cc1ccc(S(=O)(=O)N(CCOCP(=O)(O)O)Cn2ccc(=O)[nH]c2=O)cc1
inactive: all assays above

Cc1ccc(S(=O)(=O)N(CCOCP(=O)(O)O)Cn2ccc(N)nc2=O)cc1
inactive: all assays above
